Experimental data published in ChEMBL document CHEMBL3098056, “Small molecule inhibitors of anthrax lethal factor toxin” (Bioorg Med Chem, 2014).

Key:
Lethal factor [1] = target: T1, Lethal factor (Bacillus anthracis, UniProt P15917); assay: Inhibition of Bacillus anthracis lethal factor by fluorescence assay
T1 sequence (P15917 whole entry): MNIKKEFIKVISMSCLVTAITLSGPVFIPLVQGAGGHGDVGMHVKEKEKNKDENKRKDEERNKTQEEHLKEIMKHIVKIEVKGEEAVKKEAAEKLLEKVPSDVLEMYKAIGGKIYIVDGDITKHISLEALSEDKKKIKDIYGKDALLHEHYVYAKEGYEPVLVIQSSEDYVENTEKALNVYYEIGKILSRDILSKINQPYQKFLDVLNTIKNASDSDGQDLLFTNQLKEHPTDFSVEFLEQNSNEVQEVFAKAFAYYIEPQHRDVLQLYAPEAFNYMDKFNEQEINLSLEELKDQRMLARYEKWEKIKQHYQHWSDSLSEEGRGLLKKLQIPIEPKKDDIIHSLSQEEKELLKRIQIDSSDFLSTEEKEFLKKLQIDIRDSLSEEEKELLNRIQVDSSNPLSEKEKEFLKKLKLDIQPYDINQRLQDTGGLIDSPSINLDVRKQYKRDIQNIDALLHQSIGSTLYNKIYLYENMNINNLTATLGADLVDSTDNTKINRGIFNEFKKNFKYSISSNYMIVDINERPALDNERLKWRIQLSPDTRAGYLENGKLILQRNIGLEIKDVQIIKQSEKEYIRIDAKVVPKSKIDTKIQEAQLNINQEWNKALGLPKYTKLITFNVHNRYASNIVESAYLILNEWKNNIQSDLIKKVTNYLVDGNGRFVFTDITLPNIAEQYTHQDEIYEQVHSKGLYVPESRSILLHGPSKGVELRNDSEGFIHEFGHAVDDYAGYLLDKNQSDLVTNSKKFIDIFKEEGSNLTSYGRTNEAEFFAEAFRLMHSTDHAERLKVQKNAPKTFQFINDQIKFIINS
In short: (§1)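 FRET-based assay: LF cleaves a SNAP-derived fluorogenic peptide, and cleavage is read as a change in fluorescence.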

Lethal factor [2] = target: T1, Lethal factor
Lethal factor [3] = target: T1, Lethal factor; assay: Inhibition of Bacillus anthracis lethal factor; in short: as §1
Lethal factor [4] = target: T1, Lethal factor; assay: Non-competitive inhibition of Bacillus anthracis lethal factor using 50 uM MCA-KKVYPYPME[dnp]K amide as substrate after 30 mins by Eadie-Hofstee plot analysis
[5] = target: Matrix metalloproteinase-9 (Homo sapiens, UniProt P14780); assay: Inhibition of human MMP-9 after 60 mins by FRET assay
In short: (§2)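 MMP-1 (38 nM) or MMP-9 (13 nM) with 50 fluorogenic substrate in 50 mM MOPS pH 6.0 and 0.05% NP-40, 37 °C for 60 min (linear range 90 min). Stopped with acetic acid (0.5% final); emission at 440 nm, excitation at 340 nm.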

Lethal factor [6] = target: T1, Lethal factor; assay: Non-competitive inhibition of Bacillus anthracis lethal factor using 100 uM MCA-KKVYPYPME[dnp]K amide as substrate after 30 mins by Eadie-Hofstee plot analysis
Lethal factor [7] = target: T1, Lethal factor; assay: Non-competitive inhibition of Bacillus anthracis lethal factor using 25 uM MCA-KKVYPYPME[dnp]K amide as substrate after 30 mins by Eadie-Hofstee plot analysis
Lethal factor [8] = target: T1, Lethal factor; assay: Non-competitive inhibition of Bacillus anthracis lethal factor using 12.5 uM MCA-KKVYPYPME[dnp]K amide as substrate after 30 mins by Eadie-Hofstee plot analysis
Lethal factor [9] = target: T1, Lethal factor; assay: Inhibition of Bacillus anthracis lethal factor assessed as MCA-KKVYPYPME[dnp]K amide cleavage after 30 mins by fluorescence plate reader analysis
Lethal factor [10] = target: T1, Lethal factor; assay: Non-competitive inhibition of Bacillus anthracis lethal factor using 6.25 uM MCA-KKVYPYPME[dnp]K amide as substrate after 30 mins by Eadie-Hofstee plot analysis
[11] = target: Botulinum neurotoxin type A (Clostridium botulinum, UniProt P0DPI0); assay: Inhibition of Clostridium bolulinum BoNT/A assessed as cleavage of MOCAc-Lys-Lys-Val-Tyr-Pro-Tyr-Pro-Met-Glu-Lys(Dnp)-NH2 after 40 mins by FRET assay
In short: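 BoNT/A light chain (2 nM) in a 96-well FRET format. Reactions were stopped with acetic acid to 0.5% and cleaved-substrate fluorescence read at 485 nm with excitation at 398 nm. The same format served for IC50 and mechanism kinetics.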

Lethal factor [12] = target: T1, Lethal factor; assay: Non-competitive inhibition of Bacillus anthracis lethal factor assessed as MCA-KKVYPYPME[dnp]K amide cleavage after 30 mins by Eadie-Hofstee plot analysis
Interstitial collagenase = target: T2, Interstitial collagenase (Homo sapiens, UniProt P03956); assay: Inhibition of human MMP-1 after 60 mins by FRET assay; in short: as §2
T2 sequence (P03956 whole entry): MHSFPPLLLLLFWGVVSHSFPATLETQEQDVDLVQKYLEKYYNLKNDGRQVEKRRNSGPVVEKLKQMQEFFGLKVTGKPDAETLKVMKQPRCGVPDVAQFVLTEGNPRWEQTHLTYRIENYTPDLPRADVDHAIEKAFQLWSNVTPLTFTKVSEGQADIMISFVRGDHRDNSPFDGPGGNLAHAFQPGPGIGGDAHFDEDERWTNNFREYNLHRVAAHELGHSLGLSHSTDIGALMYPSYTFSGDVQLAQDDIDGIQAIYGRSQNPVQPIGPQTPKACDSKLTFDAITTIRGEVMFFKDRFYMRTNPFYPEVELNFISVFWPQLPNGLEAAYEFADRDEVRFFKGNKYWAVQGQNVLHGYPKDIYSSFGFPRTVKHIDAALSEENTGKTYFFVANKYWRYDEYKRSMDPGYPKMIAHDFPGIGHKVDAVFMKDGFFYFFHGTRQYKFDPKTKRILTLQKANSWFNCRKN

Lethal factor [13] = target: T1, Lethal factor; assay: Non-competitive inhibition of Bacillus anthracis lethal factor using 3.12 uM MCA-KKVYPYPME[dnp]K amide as substrate after 30 mins by Eadie-Hofstee plot analysis

Matrix metalloproteinase-9, sequence (P14780 whole entry): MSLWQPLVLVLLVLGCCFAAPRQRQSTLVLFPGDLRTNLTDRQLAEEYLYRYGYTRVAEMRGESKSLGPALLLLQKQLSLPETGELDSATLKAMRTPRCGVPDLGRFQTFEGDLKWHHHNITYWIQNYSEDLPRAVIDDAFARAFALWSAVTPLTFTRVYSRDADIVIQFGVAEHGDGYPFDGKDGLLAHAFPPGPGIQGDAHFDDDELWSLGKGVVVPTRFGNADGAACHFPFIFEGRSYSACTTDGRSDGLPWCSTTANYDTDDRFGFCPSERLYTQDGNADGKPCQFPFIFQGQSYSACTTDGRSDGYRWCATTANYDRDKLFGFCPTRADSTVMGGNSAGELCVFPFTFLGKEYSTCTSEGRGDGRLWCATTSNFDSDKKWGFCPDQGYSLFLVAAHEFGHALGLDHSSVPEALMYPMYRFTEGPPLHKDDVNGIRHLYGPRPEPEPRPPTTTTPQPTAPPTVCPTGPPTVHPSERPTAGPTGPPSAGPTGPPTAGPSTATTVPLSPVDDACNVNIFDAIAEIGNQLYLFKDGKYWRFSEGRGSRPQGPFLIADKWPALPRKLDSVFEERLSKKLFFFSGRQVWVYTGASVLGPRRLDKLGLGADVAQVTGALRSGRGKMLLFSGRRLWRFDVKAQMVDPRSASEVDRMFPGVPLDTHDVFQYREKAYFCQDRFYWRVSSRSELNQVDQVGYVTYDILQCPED
Botulinum neurotoxin type A, sequence (P0DPI0 2-448 limits assumed): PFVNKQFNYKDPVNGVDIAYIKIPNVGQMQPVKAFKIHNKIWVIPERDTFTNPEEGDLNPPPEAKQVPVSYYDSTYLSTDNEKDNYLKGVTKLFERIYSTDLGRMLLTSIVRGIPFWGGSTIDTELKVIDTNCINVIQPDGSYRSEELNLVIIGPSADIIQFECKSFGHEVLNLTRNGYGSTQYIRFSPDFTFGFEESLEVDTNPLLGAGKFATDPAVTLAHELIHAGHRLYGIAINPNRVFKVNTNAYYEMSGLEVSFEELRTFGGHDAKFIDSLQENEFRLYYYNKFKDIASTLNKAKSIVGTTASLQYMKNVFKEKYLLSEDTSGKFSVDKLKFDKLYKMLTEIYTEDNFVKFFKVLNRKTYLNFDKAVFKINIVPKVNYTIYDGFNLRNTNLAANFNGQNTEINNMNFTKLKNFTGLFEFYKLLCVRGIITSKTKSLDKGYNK

O=c1oc2c(O)c(O)ccc2c2c1CCC2
Ki (Lethal factor [1]): 570 nM

Cc1cc(S(=O)(=O)N[C@@H](C(=O)NO)C2CCOCC2)ccc1F
Ki (Lethal factor [2]): 24 nM

CNC(=O)[C@@H](CCc1ccccc1)NC(=O)[C@@H](CC(=O)NO)CC(C)C
IC50 (Lethal factor [3]): 7000 nM

COc1ccccc1CCC(=O)Nc1ccc2nc(C)cc(N)c2c1
IC50 (Lethal factor [4]): 1100 nM | IC50 [5]: > 100000 nM | IC50 (Lethal factor [6]): 1220 nM | IC50 (Lethal factor [7]): 952 nM | IC50 (Lethal factor [8]): 841 nM | IC50 (Lethal factor [9]): 3000 nM | IC50 (Lethal factor [10]): 729 nM | IC50 [11]: > 100000 nM | Ki (Lethal factor [12]): 2880 nM | IC50 (Interstitial collagenase): > 100000 nM | Ki (Lethal factor [13]): 478 nM

Cc1cc(N)c2cc(NC(=O)c3ccc(-c4ccc5ncccc5c4)cc3)ccc2n1
IC50 (Lethal factor [4]): 1160 nM | IC50 [5]: 1700 nM | IC50 (Lethal factor [6]): 1100 nM | IC50 (Lethal factor [7]): 1220 nM | IC50 (Lethal factor [8]): 1250 nM | IC50 (Lethal factor [9]): 1600 nM | IC50 (Lethal factor [10]): 1260 nM | IC50 [11]: 38000 nM | Ki (Lethal factor [12]): 1140 nM | IC50 (Interstitial collagenase): > 100000 nM | Ki (Lethal factor [13]): 1260 nM
